Cl transport mod = modulates chloride dependent transport by human KCC2. KCC2 cells, thallium flux FluoZin-2 fluorescence. AID 1456. B-score of Tl+ flux slope (higher = more flux/activation; lower = inhibition) at 10 µM. Q9H2X9. actives 2.2% (n = 190,000);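 active = thallium flux slope and its plate-corrected score both differing from the plate sample mean at a set confidence after two filtering rounds, in either direction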;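 note: slope of fluorescence scaled to starting intensity during 10 to 20 s after thallium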
KCNQ1 block = blocks the human KCNQ1 potassium channel | P51787 | CHO-K1 KCNQ1, FluxOR thallium flux fluorescence; active compounds read high | B-score at 10 µM | actives 1.3% (n = 310,000) | AID 2642;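 active = compounds whose thallium flux B-score, printed positive for inhibition, exceeds three library SD while starting fluorescence stays within three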;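 note: channel opened by potassium depolarization with thallium stimulus after 20 min compound exposure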
KCNQ1 act = potentiates or activates the human KCNQ1 potassium channel. P51787. actives 0.35% (n = 310,000). CHO-K1 KCNQ1, thallium flux FluxOR fluorescence; active compounds read high. B-score at 10 µM;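 active = fluorescence ratio B-score, a plate-corrected score, at least three library SD, with initial intensity B-score within 5 SD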
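assay system = CHO-K1 cells stably expressing KCNQ1 | medium = assay buffer, equal DMSO in all wells | timing = 37 °C overnight plating, 90-min dark dye load, 20-min compound pretreatment | measured by = kinetic FluxOR thallium fluorescence, 10-s 1-Hz baseline, 110-s post-stimulus read | measure = fluorescence change relative to baseline, converted to B score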
KCNK9 block = blocks the human KCNK9 two-pore domain potassium channel; Q9NPC2; HEK293 KCNK9, FluxOR thallium flux fluorescence; active compounds read low; B-score at 10 µM; actives 1.2% (n = 310,000); AID 488922;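 active = ratio B-score over 3 SD below the library mean, with starting fluorescence within 5 SD of its mean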;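 note: negative B-score means less thallium flux so channel inhibition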
hERG rescue = hERG (human) protection from proarrhythmic block. activation (rescue from dofetilide block), less the hit threshold, % at 10 µM. CHO-hERG, FluxOR thallium flux, dofetilide IC70 present. actives 0.51% (n = 310,000). Q12809;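 active = activation above the mean of controls blocked by dofetilide plus 5 SD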;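 note: thallium influx through hERG after potassium depolarization seen as dye fluorescence rise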
Target sequence (Q12809 whole entry, looked up): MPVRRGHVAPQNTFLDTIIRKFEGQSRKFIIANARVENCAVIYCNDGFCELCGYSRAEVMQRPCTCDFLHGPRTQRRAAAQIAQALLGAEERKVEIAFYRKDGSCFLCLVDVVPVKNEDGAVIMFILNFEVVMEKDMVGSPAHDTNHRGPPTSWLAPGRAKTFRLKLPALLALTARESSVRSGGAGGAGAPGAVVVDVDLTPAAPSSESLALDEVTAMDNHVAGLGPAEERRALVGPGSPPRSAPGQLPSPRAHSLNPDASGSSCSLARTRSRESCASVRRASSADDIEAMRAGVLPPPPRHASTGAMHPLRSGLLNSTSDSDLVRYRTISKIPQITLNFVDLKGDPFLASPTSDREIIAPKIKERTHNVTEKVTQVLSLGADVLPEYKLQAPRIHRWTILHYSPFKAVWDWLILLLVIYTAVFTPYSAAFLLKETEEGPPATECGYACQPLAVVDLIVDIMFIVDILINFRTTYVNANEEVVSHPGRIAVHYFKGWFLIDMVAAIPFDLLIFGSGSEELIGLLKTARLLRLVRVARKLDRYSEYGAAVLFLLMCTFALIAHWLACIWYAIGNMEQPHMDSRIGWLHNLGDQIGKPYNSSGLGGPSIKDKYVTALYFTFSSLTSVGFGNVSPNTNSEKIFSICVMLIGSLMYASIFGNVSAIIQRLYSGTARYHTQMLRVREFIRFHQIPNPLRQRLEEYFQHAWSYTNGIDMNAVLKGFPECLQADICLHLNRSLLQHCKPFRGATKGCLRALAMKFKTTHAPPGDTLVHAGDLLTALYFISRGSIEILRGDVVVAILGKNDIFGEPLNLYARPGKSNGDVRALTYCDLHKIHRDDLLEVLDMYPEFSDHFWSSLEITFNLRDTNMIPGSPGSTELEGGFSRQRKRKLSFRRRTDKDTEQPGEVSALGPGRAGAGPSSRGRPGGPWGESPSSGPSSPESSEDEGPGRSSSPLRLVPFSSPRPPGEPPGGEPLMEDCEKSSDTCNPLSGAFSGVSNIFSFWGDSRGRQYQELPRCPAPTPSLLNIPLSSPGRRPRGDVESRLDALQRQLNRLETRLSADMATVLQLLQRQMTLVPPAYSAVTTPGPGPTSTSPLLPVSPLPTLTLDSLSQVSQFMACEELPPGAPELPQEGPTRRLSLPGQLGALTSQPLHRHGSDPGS
KCNK3 inh = human KCNK3 channel inhibition, primary screen | AID 602410 | O14649 | B-score at 10 µM | actives 0.84% (n = 340,000) | CHO-KCNK3 thallium flux, FluxOR fluorescence; active compounds read low;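 active = B-score under library mean minus 4 SD, starting fluorescence ratio at most library mean plus 5 SD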;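 note: more negative B-score means stronger inhibition of thallium flux through KCNK3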
KCNK9 block conf = confirmation of human KCNK9 potassium channel inhibitors | HEK293 KCNK9 cells, FluxOR thallium flux fluorescence | AID 492992 | inhibition, % at 10 µM | actives 43% (n = 4,900) | shares compounds with KCNK9 block;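 active = thallium signal inhibited by more than 5 SD of the compound-free buffer control wells, on both duplicate plates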
Kir21 sel = tests whether KCNK9 modulators also affect mouse Kir2.1. inhibition, % at 10 µM. shares compounds with KCNK9 block. AID 492993. actives 4% (n = 4,900). Kir2.1 cells, FluxOR thallium flux fluorescence;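 active = thallium signal drop more than 5 SD beyond the mean of the no-compound control wells, seen in both duplicate plates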;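 note: signal is fluorescence rise after thallium addition divided by baseline fluorescence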
HEK293 Tl ctr = non-induced cell nonspecific activity of KCNK9 modulators; actives 40% (n = 4,900); inhibition, % at 10 µM; non-induced KCNK9-HEK293, FluxOR thallium flux; AID 492997; shares compounds with KCNK9 block;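 active = thallium signal drop beyond 5 SD of the untreated control mean, on both duplicate plates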
KCNK3 confirm = confirmation of human KCNK3 two-pore domain potassium channel inhibitors; actives 99% (n = 2,400); shares compounds with KCNK3 inh; ratio percent of control, % at 10 µM; CHO-KCNK3 thallium flux, FluxOR fluorescence; 0% buffer, 100% carvedilol maximal block;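 active = ratio percent of control, averaged over triplicates, above buffer control mean plus 5 SD, cut at about 64% in these data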;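 note: ratio is the fluorescence rise from min to max over baseline after thallium stimulus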
KCNK3 noninduced = activity in cells without induced KCNK3 expression; shares compounds with KCNK3 inh; non-induced KCNK3 parental cells, FluxOR thallium flux; active compounds read low; thallium flux ratio (lower = more inhibition) at 10 µM; actives 40% (n = 2,400); AID 651747;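 active = thallium flux ratio, averaged over three wells, more than 5 SD below the buffer control mean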;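 note: host cells are CHO cells without KCNK3 induction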
Large screens that a line does not name were inactive (follow-up assays come after a bar, where shown). Sampled rows, rich in hits. Any-hit rate of the full collection: about 4.1%.

CCOC(=O)C1(c2ccccc2)CCN(CCC(C#N)(c2ccccc2)c2ccccc2)CC1	KCNQ1 block 6, KCNK9 block -8.15 (no result: Cl transport mod) | KCNK9 block conf 40.5% | Kir21 sel inactive | HEK293 Tl ctr 38.0%
C/C(=N\N1CCCCCC1)c1c(O)n(-c2ccc(C)cc2)c(=O)[nH]c1=O	none
O=C(Cc1ccccc1)Oc1cccc(N2C(=O)CCC2=O)c1	none (no result: Cl transport mod)
O=C(c1ccco1)c1cn(Cc2ccc(Cl)cc2)c2ccccc12	KCNK9 block -8.71 | KCNK9 block conf 56.5% | Kir21 sel inactive | HEK293 Tl ctr 37.0%
C#C[C@]1(O)CC[C@H]2[C@@H]3CCC4=Cc5nc6nc7ccccc7n6cc5C[C@]4(C)[C@H]3CC[C@@]21C	KCNK3 inh -15.7 (no result: Cl transport mod, KCNQ1 block, KCNQ1 act, KCNK9 block, hERG rescue) | KCNK3 confirm 131.7 | KCNK3 noninduced 0.119
O=c1c2ccccc2nc(/C=C/c2ccccc2O)n1-c1ccccc1O	none (no result: Cl transport mod)
O=c1c2ccccc2nc(/C=C\c2ccccc2[N+](=O)[O-])n1-c1ccccc1O	KCNK3 inh -10 | KCNK3 confirm 112.0 | KCNK3 noninduced 0.142
CSc1ccc(CN2CCN(C(=O)Cc3ccccc3)CC2)cc1	none (no result: Cl transport mod)
C/C(=N\N1CCCCCC1)c1c(O)n(-c2ccc(Cl)cc2)c(=O)[nH]c1=O	none | KCNK9 block conf inactive | Kir21 sel inactive | HEK293 Tl ctr inactive
O=S1(=O)N(Cc2ccc(F)cc2)CCCN1Cc1ccccc1Cl	KCNK9 block -8.34, KCNK3 inh -11.9 (no result: Cl transport mod) | KCNK9 block conf 74.0% | Kir21 sel inactive | HEK293 Tl ctr 41.5% | KCNK3 confirm 124.7 | KCNK3 noninduced 0.137
C=CCn1c(O)c(C(CC)=NCC2CCCO2)c(=O)[nH]c1=O (stereo unspecified)	none
Nc1c(Cl)cc([N+](=O)[O-])cc1Cl	none (no result: Cl transport mod, KCNQ1 block, KCNQ1 act, KCNK9 block, hERG rescue)
CCCCn1c(O)c(/C(CC)=N/N2CCCCC2c2cccnc2)c(=O)[nH]c1=S (stereo unspecified)	KCNK9 block -18.1 | KCNK9 block conf 77.5% | Kir21 sel inactive | HEK293 Tl ctr 55.5%
COC1C(O)C(C)OC(OC2CCC3(C)C(CCC4C3C(O)CC3(C)C(C5=CC(=O)OC5)CCC43O)C2)C1O (stereo unspecified)	none (no result: Cl transport mod, KCNQ1 block, KCNQ1 act, KCNK9 block, hERG rescue)
Cc1ccc2c(c1)C1CN(C)CCC1N2C(=O)CCCN1C(=O)c2cccc3cccc(c23)C1=O (stereo unspecified)	none
Cc1ccccc1CN1CCCN(Cc2ccc(Cl)cc2)S1(=O)=O	KCNK9 block -20.9 (no result: Cl transport mod) | KCNK9 block conf 72.0% | Kir21 sel inactive | HEK293 Tl ctr 38.0% | KCNK3 confirm 119.3 | KCNK3 noninduced inactive
COc1cc(CN2CCN(c3cc(C)ccc3C)CC2)ccc1O	none | KCNK9 block conf inactive | Kir21 sel inactive | HEK293 Tl ctr inactive
CC(=O)OC1=CC[C@H]2[C@@H]3CC[C@H]4C[C@H](OC(C)=O)[C@@H](OC(C)=O)C[C@]4(C)[C@H]3CC[C@]12C	none (no result: Cl transport mod, KCNQ1 block, KCNQ1 act, KCNK9 block, hERG rescue)
CCCCCCCC(=O)NC(Oc1ccccc1[N+](=O)[O-])C(Cl)(Cl)Cl (stereo unspecified)	KCNK3 inh -12.3 | KCNK3 confirm 114.7 | KCNK3 noninduced inactive
Fc1ccc(CCNCc2ccccc2Cl)cc1	none
COc1ccccc1OCCCn1cc(C(=O)c2ccco2)c2ccccc21	KCNK9 block -9.76 | KCNK9 block conf 32.0% | Kir21 sel inactive | HEK293 Tl ctr inactive
Cc1ccccc1-n1c(C)cc(/C=C2/C(=O)NC(=O)N(Cc3ccco3)C2=O)c1C	KCNK9 block -15 | KCNK9 block conf 34.5% | Kir21 sel inactive | HEK293 Tl ctr 32.0% | KCNK3 confirm 137.7 | KCNK3 noninduced 0.109
CSc1ccc(CN2CCN(Cc3ccccc3Cl)CC2)cc1	none (no result: Cl transport mod) | KCNK9 block conf inactive | Kir21 sel 41.0% | HEK293 Tl ctr inactive
Oc1c(Br)c(Br)c(Br)c(Br)c1Br	none (no result: Cl transport mod, KCNQ1 block, KCNQ1 act, KCNK9 block, hERG rescue)
COc1cccc(C2CC3C(=O)C=CC2N3Cc2ccccc2)c1 (stereo unspecified)	none | KCNK9 block conf inactive | Kir21 sel inactive | HEK293 Tl ctr inactive
O=C1NC(=O)C(=Cc2coc3ccc(O)cc3c2=O)C(=O)N1	none (no result: Cl transport mod)
COC(=O)C1=C(c2ccc(C(C)=O)cc2)C[C@@H]2CC[C@H]1N2C(=O)NCCOc1ccccc1Cl	none (no result: Cl transport mod, KCNQ1 block, KCNQ1 act, KCNK9 block, hERG rescue)
CC1CCC(C(C)C)C(OC(=O)Cn2c(COc3ccccc3)[n+](C)c3ccccc32)C1 (stereo unspecified)	KCNQ1 block 10, KCNK9 block -12.5, KCNK3 inh -8.93 | KCNK9 block conf 73.5% | Kir21 sel 77.0% | HEK293 Tl ctr inactive | KCNK3 confirm 122.0 | KCNK3 noninduced inactive
CCOC(=O)C1(c2ccccc2)CCN(CCC(=O)Nc2ccc(C(=O)OC)cc2)CC1	none (no result: Cl transport mod, KCNQ1 block, KCNQ1 act, KCNK9 block, hERG rescue)
Cc1ccc2c(c1)N(C(=O)CCC(=O)N1CCC3(CC1)OCCO3)CCO2	none (no result: Cl transport mod)
CC(=O)c1cn(Cc2ccc(F)cc2)c2ccccc12	none (no result: Cl transport mod)
COC(=O)C1=C(c2ccc(OC)c(OC)c2)C[C@@H]2CC[C@H]1N2C(=O)N1CCCCC1	none (no result: Cl transport mod, KCNQ1 block, KCNQ1 act, KCNK9 block, hERG rescue)
CC(C)(C)c1cc(OC(=O)Cc2ccccc2)ccc1O	KCNK9 block -12.4 (no result: Cl transport mod) | KCNK9 block conf 58.0% | Kir21 sel inactive | HEK293 Tl ctr 30.0%
CCCCn1c(O)c(/C=N/N2CCCCC2c2cccnc2)c(=O)[nH]c1=S (stereo unspecified)	none
C/C(=N\N1CCCCC1c1cccnc1)c1c(O)n(C2CCCCC2)c(=S)[nH]c1=O (stereo unspecified)	KCNK9 block -14 | KCNK9 block conf 75.0% | Kir21 sel inactive | HEK293 Tl ctr 55.5%
CC(C)=CCc1c(O)cc2c(c1O)C(=O)CC(c1ccc(O)cc1)O2 (stereo unspecified)	KCNK9 block -16.7 | KCNK9 block conf inactive | Kir21 sel inactive | HEK293 Tl ctr inactive
C#CC1(O)CCC2C3CCC4=C/C(=N/OCC(=O)NCC(=O)NC(C(=O)O)C(C)C)CC[C@]4(C)C3CC[C@@]21C (stereo partly specified)	none (no result: Cl transport mod)

High-throughput results from PubChem BioAssay.
